Measured values reported in ChEMBL document CHEMBL1148382, “Synthesis and structure-activity relationship for a novel class of potent and selective carbamoyl-triazole based inhibitors of hormone sensitive lipase” (J Med Chem, 2004).

Columns and labels:
Hormone-sensitive lipase = molecular target: T1, Hormone-sensitive lipase (Homo sapiens, UniProt Q05469); test: Inhibition of hormone sensitive lipase (HSL).
T1 sequence (Q05469 whole entry): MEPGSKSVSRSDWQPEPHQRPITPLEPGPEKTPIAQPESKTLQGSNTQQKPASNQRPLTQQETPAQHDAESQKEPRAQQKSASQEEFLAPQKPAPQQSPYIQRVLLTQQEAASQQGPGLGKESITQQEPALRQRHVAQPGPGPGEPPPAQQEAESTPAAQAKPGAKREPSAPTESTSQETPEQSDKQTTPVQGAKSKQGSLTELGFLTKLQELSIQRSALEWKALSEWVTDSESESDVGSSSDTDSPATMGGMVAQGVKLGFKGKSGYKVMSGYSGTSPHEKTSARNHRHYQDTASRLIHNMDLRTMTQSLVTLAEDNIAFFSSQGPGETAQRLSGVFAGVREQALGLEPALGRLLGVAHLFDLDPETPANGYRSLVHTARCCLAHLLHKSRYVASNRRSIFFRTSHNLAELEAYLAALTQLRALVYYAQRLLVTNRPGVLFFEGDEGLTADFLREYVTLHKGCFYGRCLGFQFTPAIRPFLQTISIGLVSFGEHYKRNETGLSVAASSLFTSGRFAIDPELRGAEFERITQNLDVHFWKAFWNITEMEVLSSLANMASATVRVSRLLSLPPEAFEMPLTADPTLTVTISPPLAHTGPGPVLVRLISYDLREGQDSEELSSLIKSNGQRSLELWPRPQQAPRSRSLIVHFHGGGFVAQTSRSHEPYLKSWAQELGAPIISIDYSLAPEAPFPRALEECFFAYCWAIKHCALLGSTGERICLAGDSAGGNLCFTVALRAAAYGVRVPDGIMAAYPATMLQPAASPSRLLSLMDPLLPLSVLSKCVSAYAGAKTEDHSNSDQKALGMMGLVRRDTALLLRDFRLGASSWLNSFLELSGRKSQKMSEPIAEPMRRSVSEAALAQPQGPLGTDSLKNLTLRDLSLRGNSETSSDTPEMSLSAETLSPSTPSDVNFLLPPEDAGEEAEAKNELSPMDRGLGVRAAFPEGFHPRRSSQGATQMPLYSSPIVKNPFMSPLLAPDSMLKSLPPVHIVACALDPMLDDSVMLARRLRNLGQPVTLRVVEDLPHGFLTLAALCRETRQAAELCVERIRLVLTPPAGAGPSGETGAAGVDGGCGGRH

[1] = molecular target: T2, Hepatic triacylglycerol lipase (Homo sapiens, UniProt P11150); test: Compound was tested to inhibit hepatic lipase (HL)
T2 sequence (P11150 whole entry): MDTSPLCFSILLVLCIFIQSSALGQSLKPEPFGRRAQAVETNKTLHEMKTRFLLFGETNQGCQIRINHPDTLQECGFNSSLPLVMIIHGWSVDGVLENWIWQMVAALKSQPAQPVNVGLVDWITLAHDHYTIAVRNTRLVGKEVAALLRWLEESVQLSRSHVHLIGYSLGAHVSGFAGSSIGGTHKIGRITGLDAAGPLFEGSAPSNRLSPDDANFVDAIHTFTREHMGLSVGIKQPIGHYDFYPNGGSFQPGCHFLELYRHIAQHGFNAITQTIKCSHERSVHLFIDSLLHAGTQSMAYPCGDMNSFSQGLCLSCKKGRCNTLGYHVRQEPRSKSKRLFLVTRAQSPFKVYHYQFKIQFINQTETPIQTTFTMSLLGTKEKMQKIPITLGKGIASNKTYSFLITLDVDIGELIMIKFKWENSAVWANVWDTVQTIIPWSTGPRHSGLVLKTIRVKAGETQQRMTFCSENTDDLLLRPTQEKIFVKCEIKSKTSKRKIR
In short: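 Emulsion assay with a fluorochrome (NBD)-labeled triacylglyceride in phosphatidylcholine/phosphatidylinositol 3:1 micelles, diluted in PED-BSA buffer pH 7.0. HL (1 μg/mL) and inhibitor in DOC buffer (10 mM TRIS-HCl pH 8.5, 5 mM deoxycholate) preincubated 70 min at 25 °C, then added with NaCl and TRIS pH 8.5. Fluorescence (ex 450/em 545 nm) read at 0 and 120 min, 37 °C. Inhibitor top concentration 100 μM, six 5-fold dilutions, duplicates; sigmoidal variable-slope IC50 fit.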

Acetylcholinesterase [2] = molecular target: T3, Acetylcholinesterase (Homo sapiens, UniProt P22303); test: Inhibitory concentration against acetylcholinesterase
Cholinesterase = Cholinesterase (Homo sapiens, UniProt P06276); test: Inhibitory concentration against butyrylcholinesterase.
[3] = molecular target: T4, Pancreatic triacylglycerol lipase (Homo sapiens, UniProt P16233); test: Compound was tested to inhibit pancreatic lipase (PL)
T4 sequence (P16233 whole entry): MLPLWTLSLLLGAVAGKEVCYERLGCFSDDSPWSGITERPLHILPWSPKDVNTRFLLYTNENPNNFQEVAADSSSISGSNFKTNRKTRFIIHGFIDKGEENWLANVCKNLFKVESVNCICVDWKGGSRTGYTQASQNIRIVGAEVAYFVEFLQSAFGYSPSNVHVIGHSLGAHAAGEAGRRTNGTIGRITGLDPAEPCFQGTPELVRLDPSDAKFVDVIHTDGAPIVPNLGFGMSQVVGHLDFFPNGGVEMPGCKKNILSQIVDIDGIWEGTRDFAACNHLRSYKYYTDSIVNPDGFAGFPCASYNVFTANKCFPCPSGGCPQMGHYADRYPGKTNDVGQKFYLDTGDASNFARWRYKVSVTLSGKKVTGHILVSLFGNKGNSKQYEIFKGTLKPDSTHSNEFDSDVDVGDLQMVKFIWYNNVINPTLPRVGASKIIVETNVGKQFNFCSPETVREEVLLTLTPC
In short: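 PL (1 μg/mL) plus colipase (5 μg/mL) preincubated with inhibitor 40 min at 25 °C. Then combined with TRIS buffer pH 8.0 (NaCl, 1 mM NaTDC) and labeled triacylglyceride emulsion prepared in TRIS pH 8.0 with 8 mM NaTDC, 0.3 M NaCl, 2 mM CaCl2. Fluorescence (ex 450/em 545 nm) read at 0 and 60 min, 37 °C. Six concentrations from 100 μM in 5-fold steps, duplicates; sigmoidal IC50 fit.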

[4] = molecular target: Lipoprotein lipase (Bos taurus) (UniProt P11151); test: Compound was tested to inhibit lipoprotein lipase (LPL)
Acetylcholinesterase [5] = molecular target: T3, Acetylcholinesterase; test: Inhibitory concentration against acetylcholinesterase; non classical inhibitor, maximum HSL inhibition of […]%

Chain of Cholinesterase (P06276 whole entry): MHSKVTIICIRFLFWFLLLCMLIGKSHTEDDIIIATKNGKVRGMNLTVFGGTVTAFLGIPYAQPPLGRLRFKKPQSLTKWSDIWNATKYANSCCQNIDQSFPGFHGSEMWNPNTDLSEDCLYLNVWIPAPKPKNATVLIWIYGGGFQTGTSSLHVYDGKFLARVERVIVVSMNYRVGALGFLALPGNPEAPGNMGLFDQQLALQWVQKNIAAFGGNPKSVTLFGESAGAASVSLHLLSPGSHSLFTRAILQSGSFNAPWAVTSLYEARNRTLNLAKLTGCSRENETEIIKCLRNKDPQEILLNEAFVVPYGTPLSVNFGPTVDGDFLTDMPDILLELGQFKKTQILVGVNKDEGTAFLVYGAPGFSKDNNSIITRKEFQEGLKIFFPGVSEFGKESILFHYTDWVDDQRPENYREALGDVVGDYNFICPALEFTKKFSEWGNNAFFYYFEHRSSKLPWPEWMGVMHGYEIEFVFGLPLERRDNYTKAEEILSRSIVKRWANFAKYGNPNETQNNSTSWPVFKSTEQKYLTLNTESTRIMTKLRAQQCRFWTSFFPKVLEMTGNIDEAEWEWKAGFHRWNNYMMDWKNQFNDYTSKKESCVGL
Chain of Lipoprotein lipase (Bos taurus) (P11151 whole entry, looked up): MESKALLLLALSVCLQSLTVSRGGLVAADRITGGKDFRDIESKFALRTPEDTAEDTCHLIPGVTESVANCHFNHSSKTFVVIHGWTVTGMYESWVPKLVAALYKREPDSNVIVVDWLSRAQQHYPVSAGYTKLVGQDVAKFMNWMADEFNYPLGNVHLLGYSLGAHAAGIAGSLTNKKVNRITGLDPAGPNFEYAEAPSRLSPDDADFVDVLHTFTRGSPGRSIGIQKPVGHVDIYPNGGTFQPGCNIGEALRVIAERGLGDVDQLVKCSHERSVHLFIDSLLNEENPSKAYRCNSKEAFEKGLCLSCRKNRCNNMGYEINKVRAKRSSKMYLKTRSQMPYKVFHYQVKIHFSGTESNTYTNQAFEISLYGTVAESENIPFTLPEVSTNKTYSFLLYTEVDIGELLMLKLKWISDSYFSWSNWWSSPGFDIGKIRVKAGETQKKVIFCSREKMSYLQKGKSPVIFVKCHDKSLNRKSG
T3 sequence (P22303 whole entry): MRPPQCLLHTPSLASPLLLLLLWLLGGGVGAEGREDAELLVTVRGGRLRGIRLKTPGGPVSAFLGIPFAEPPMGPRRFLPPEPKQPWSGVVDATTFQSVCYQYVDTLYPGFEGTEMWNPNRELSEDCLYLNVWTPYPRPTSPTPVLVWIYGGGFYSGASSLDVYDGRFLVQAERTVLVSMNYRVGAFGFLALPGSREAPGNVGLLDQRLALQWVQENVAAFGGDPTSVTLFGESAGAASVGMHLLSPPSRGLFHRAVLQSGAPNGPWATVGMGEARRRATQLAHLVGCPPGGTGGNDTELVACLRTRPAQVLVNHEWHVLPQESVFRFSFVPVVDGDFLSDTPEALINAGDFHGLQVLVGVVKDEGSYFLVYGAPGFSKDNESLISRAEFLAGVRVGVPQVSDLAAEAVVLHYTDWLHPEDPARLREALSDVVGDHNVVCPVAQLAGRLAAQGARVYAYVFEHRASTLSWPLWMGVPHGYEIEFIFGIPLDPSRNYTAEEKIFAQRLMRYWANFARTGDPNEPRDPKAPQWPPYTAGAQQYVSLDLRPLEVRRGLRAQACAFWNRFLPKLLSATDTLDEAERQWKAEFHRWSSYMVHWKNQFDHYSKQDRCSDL

| SMILES | IC50 (Hormone-sensitive lipase) [nM] | IC50 [1] [nM] | IC50 (Acetylcholinesterase [2]) [nM] | IC50 (Cholinesterase) [nM] | IC50 [3] [nM] | IC50 [4] [nM] | IC50 (Acetylcholinesterase [5]) |
| --- | --- | --- | --- | --- | --- | --- | --- |
| Cc1c(C(C)C)c(=O)on1C(=O)N1CCC[C@H](C)C1 | 170 | > 50000 | 17000 | > 50000 | > 50000 | > 50000 | – |
| CSc1nc(-c2ccc(Cl)cc2)nn1C(=O)N(C)C | 20 | – | 100 | < 10 | – | – | – |
| CSc1nc(-c2ccc(C)cc2)nn1C(=O)N(C)c1ccccc1 | 100 | – | 2400 | – | – | – | – |
| CSc1nc(-c2ccc(OC(F)(F)F)cc2)nn1C(=O)N(C)C | 100 | – | 800 | 200 | – | – | – |
| O=C(N1CCCCC1)n1nc(-c2ccc(Cl)cc2)nc1SCC(F)(F)F | 400 | – | 300 | 1000 | – | – | – |
| CSc1nc(-c2ccc(Cl)cc2)nn1C(=O)N1CCOCC1 | 2000 | – | > 50000 | 14000 | – | – | – |
| CSc1nc(-c2ccc(Cl)cc2)nn1C(=O)N1CCCCC1 | 100 | – | 26 | 900 | – | – | – |
| CSc1nc(-c2ccc(C)cc2)nn1C(=O)N1CCOCC1 | 4000 | – | > 50000 | 2000 | – | – | – |
| CSc1nc(-c2ccc(OC(F)(F)F)cc2)nn1C(=O)N(C)c1ccccc1 | 250 | > 50000 | > 50000 | > 50000 | > 50000 | > 50000 | – |
| Cc1ccc(-c2nc(SCC(F)(F)F)n(C(=O)N(C)C)n2)cc1 | 600 | – | 200 | 460 | – | – | – |
| CSc1nc(-c2ccc(Cl)cc2)nn1C(=O)N(C)c1ccccc1 | 160 | – | 1400 | – | – | – | – |
| CN(C(=O)n1nc(-c2ccc(Cl)cc2)nc1SCC(F)(F)F)c1ccccc1 | 170 | > 50000 | > 50000 | > 50000 | > 50000 | > 50000 | – |
| CSc1nc(-c2ccc(C)cc2)nn1C(=O)N(C)C | 30 | – | 800 | 200 | – | – | – |
| CCCCCCSc1nc(-c2ccc(Cl)cc2)nn1C(=O)N(C)c1ccccc1 | 400 | – | > 50000 | – | – | – | – |
| CCOc1nn(-c2cccc(OCc3ccccc3)c2)c(=O)o1 | 1100 | 15000 | 750 | 920 | > 10000 | > 10000 | – |
| O=C(N1CCOCC1)n1nc(-c2ccc(Cl)cc2)nc1SCC(F)(F)F | 9000 | – | > 50000 | > 50000 | – | – | – |

| SMILES | IC50 (Hormone-sensitive lipase) [nM] | IC50 [1] [nM] | IC50 (Acetylcholinesterase [2]) [nM] | IC50 (Cholinesterase) [nM] | IC50 [3] [nM] | IC50 [4] [nM] | IC50 (Acetylcholinesterase [5]) |
| --- | --- | --- | --- | --- | --- | --- | --- |
| CCCSc1nc(-c2ccc(Cl)cc2)nn1C(=O)N(C)C | 60 | – | 300 | 100 | – | – | – |
| CCSc1nc(-c2ccc(OC)cc2)nn1C(=O)N(C)c1ccccc1 | 300 | – | 1100 | – | – | – | – |
| CSc1nc(-c2ccc3ccccc3c2)nn1C(=O)N(C)C | 2000 | – | 50 | 130 | – | – | – |
| CN(C(=O)n1nc(-c2ccc(Cl)cc2)nc1SCC1CC1)c1ccccc1 | 62 | – | – | – | – | – | Non classical inhibitor |
| CCCCCCSc1nc(-c2ccc(Cl)cc2)nn1C(=O)N1CCCCC1 | > 50000 | – | < 10 | > 50000 | – | – | – |
| CCCCCCSc1nc(-c2ccc(C)cc2)nn1C(=O)N(C)C | > 50000 | – | 200 | 300 | – | – | – |
| O=C(N1CCCCC1)n1nc(-c2ccc(Cl)cc2)nc1SCC1CC1 | 200 | – | 100 | 900 | – | – | – |
| CCSc1nc(-c2ccc(Cl)cc2)nn1C(=O)N(C)C | 210 | – | 56 | 50 | – | – | – |
| COc1ccc(-c2nc(SC)n(C(=O)N(C)C)n2)cc1 | 900 | – | 800 | 410 | – | – | – |
| CCCCCCSc1nc(-c2ccc(C)cc2)nn1C(=O)N(C)c1ccccc1 | 700 | – | > 50000 | – | – | – | – |
| CCCCCCSc1nc(-c2ccc(Cl)cc2)nn1C(=O)N1CCOCC1 | > 50000 | – | > 50000 | > 50000 | – | – | – |
| CSc1nc(-c2ccc(C(F)(F)F)cc2)nn1C(=O)N(C)C | 100 | – | 500 | 100 | – | – | – |
| CSc1nc(-c2ccc(-c3ccccc3)cc2)nn1C(=O)N(C)C | 1500 | – | 560 | 230 | – | – | – |
| COc1nn(-c2ccc(NC(=O)c3ccc(C(C)(C)C)cc3)cc2)c(=O)o1 | 23 | 1800 | > 50000 | > 50000 | > 10000 | 200 | – |
| CSc1nc(/C=C/c2ccccc2)nn1C(=O)N(C)C | > 50000 | – | < 10 | 370 | – | – | – |
| CCSc1nc(-c2ccc(OC)cc2)nn1C(=O)N1CCOCC1 | 9000 | – | > 50000 | 4000 | – | – | – |
